{
  "source": "ChEMBL document CHEMBL1132764",
  "about": "“Solution-phase combinatorial synthesis and evaluation of piperazine-2,5-dione derivatives” (2000)",
  "data": [
    {"test_system": "Artemia salina", "test": "(§1) Compound was tested for brine shrimp (Artemia salina) toxicity measured as the lowest value at which severe inhibition of nauplii movement was observed", "assay_type": "functional", "settings": "not given", "outline": "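Artemia salina eggs held 24 h in artificial seawater; about 20 nauplii per well in 980 µL brine. Compound added as 1-100 µg in 20 µL DMSO, top concentration 100 µg/mL, each concentration in quadruplicate. Incubated 24 h at 26 °C. Larvae scored against DMSO controls (control deaths <10%). Assay conditions validated with caffeine.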", "units": {"lowest concentration causing severe inhibition of nauplii movement": "µg/mL"}, "values": [
      {"smiles": "COc1ccc(/C=c2\\[nH]c(=O)/c(=C/c3ccc(OC)cc3)[nH]c2=O)cc1", "lowest concentration causing severe inhibition of nauplii movement": ">100"},
      {"smiles": "COc1ccc(/C=c2\\[nH]c(=O)/c(=C/c3cccs3)[nH]c2=O)cc1OC", "lowest concentration causing severe inhibition of nauplii movement": ">100"},
      {"smiles": "O=c1[nH]/c(=C\\c2cccs2)c(=O)[nH]/c1=C\\c1ccccn1", "lowest concentration causing severe inhibition of nauplii movement": 100},
      {"smiles": "CC(C)/C=c1\\[nH]c(=O)/c(=C/C(C)C)[nH]c1=O", "lowest concentration causing severe inhibition of nauplii movement": ">100"},
      {"smiles": "COc1cc(OC)c(/C=c2\\[nH]c(=O)/c(=C/c3cccs3)[nH]c2=O)c(OC)c1", "lowest concentration causing severe inhibition of nauplii movement": ">100"},
      {"smiles": "COc1cc(/C=c2\\[nH]c(=O)/c(=C/c3cc(OC)c(OC)c(OC)c3)[nH]c2=O)cc(OC)c1OC", "lowest concentration causing severe inhibition of nauplii movement": ">100"},
      {"smiles": "COc1ccc(/C=c2\\[nH]c(=O)/c(=C/c3ccc([N+](=O)[O-])cc3)[nH]c2=O)cc1", "lowest concentration causing severe inhibition of nauplii movement": ">100"},
      {"smiles": "COc1cc(/C=c2\\[nH]c(=O)/c(=C/c3ccccn3)[nH]c2=O)cc(OC)c1OC", "lowest concentration causing severe inhibition of nauplii movement": 100},
      {"smiles": "O=c1[nH]/c(=C\\c2ccccc2[N+](=O)[O-])c(=O)[nH]/c1=C\\c1ccc([N+](=O)[O-])cc1", "lowest concentration causing severe inhibition of nauplii movement": ">100"},
      {"smiles": "C/C=c1\\[nH]c(=O)/c(=C/CCCCC)[nH]c1=O", "lowest concentration causing severe inhibition of nauplii movement": ">100"},
      {"smiles": "C/C=c1\\[nH]c(=O)c(=CC=Cc2ccccc2)[nH]c1=O", "lowest concentration causing severe inhibition of nauplii movement": ">100"},
      {"smiles": "O=c1[nH]/c(=C\\c2cccs2)c(=O)[nH]/c1=C\\c1cccs1", "lowest concentration causing severe inhibition of nauplii movement": ">100"},
      {"smiles": "COc1cc(OC)c(/C=c2\\[nH]c(=O)/c(=C/c3c[nH]c4ccccc34)[nH]c2=O)c(OC)c1", "lowest concentration causing severe inhibition of nauplii movement": ">100"},
      {"smiles": "C/C=c1\\[nH]c(=O)/c(=C/C=C/C)[nH]c1=O", "lowest concentration causing severe inhibition of nauplii movement": ">100"},
      {"smiles": "COc1ccc(/C=c2\\[nH]c(=O)/c(=C/c3cc(OC)c(OC)c(OC)c3)[nH]c2=O)cc1OC", "lowest concentration causing severe inhibition of nauplii movement": 100},
      {"smiles": "COc1cc(/C=c2\\[nH]c(=O)/c(=C/c3cc(OC)c(OC)c(OC)c3)[nH]c2=O)cc(OC)c1", "lowest concentration causing severe inhibition of nauplii movement": 100},
      {"smiles": "COc1cc(/C=c2\\[nH]c(=O)/c(=C/c3c[nH]c4ccccc34)[nH]c2=O)cc(OC)c1", "lowest concentration causing severe inhibition of nauplii movement": ">100"},
      {"smiles": "O=c1[nH]/c(=C\\c2ccc(Cl)cc2)c(=O)[nH]/c1=C\\c1ccc(Cl)cc1", "lowest concentration causing severe inhibition of nauplii movement": ">100"},
      {"smiles": "C/C=C/C=c1\\[nH]c(=O)/c(=C/C(C)C)[nH]c1=O", "lowest concentration causing severe inhibition of nauplii movement": ">100"},
      {"smiles": "COc1ccc(/C=c2\\[nH]c(=O)/c(=C/c3ccc(Cl)cc3)[nH]c2=O)cc1", "lowest concentration causing severe inhibition of nauplii movement": ">100"},
      {"smiles": "O=c1[nH]/c(=C\\c2c[nH]c3ccccc23)c(=O)[nH]/c1=C\\c1c[nH]c2ccccc12", "lowest concentration causing severe inhibition of nauplii movement": ">100"},
      {"smiles": "O=c1[nH]/c(=C\\c2ccc([N+](=O)[O-])cc2)c(=O)[nH]/c1=C\\c1ccc(Cl)cc1", "lowest concentration causing severe inhibition of nauplii movement": ">100"},
      {"smiles": "CC/C=c1\\[nH]c(=O)c(=CC=Cc2ccccc2)[nH]c1=O", "lowest concentration causing severe inhibition of nauplii movement": ">100"},
      {"smiles": "COc1ccc(/C=c2\\[nH]c(=O)/c(=C/c3ccc(OC)c(OC)c3)[nH]c2=O)cc1OC", "lowest concentration causing severe inhibition of nauplii movement": ">100"},
      {"smiles": "C/C=C/C=c1\\[nH]c(=O)/c(=C/CC)[nH]c1=O", "lowest concentration causing severe inhibition of nauplii movement": ">100"},
      {"smiles": "O=c1[nH]/c(=C\\c2ccc([N+](=O)[O-])cc2)c(=O)[nH]/c1=C\\c1ccccc1", "lowest concentration causing severe inhibition of nauplii movement": ">100"},
      {"smiles": "COc1cc(OC)c(/C=c2\\[nH]c(=O)/c(=C/c3cc(OC)c(OC)c(OC)c3)[nH]c2=O)c(OC)c1", "lowest concentration causing severe inhibition of nauplii movement": ">100"},
      {"smiles": "O=c1[nH]/c(=C\\c2ccccc2[N+](=O)[O-])c(=O)[nH]/c1=C\\c1ccccc1", "lowest concentration causing severe inhibition of nauplii movement": ">100"},
      {"smiles": "COc1cc(/C=c2\\[nH]c(=O)/c(=C/c3ccc(OC)c(OC)c3)[nH]c2=O)cc(OC)c1", "lowest concentration causing severe inhibition of nauplii movement": ">100"},
      {"smiles": "C/C=C/C=c1\\[nH]c(=O)/c(=C/CCCCC)[nH]c1=O", "lowest concentration causing severe inhibition of nauplii movement": 100},
      {"smiles": "C/C=C/C=c1\\[nH]c(=O)/c(=C/C=C/C)[nH]c1=O", "lowest concentration causing severe inhibition of nauplii movement": ">100"},
      {"smiles": "C/C=c1\\[nH]c(=O)/c(=C/CC)[nH]c1=O", "lowest concentration causing severe inhibition of nauplii movement": ">100"},
      {"smiles": "COc1cc(/C=c2\\[nH]c(=O)/c(=C/c3c(OC)cc(OC)cc3OC)[nH]c2=O)cc(OC)c1", "lowest concentration causing severe inhibition of nauplii movement": 100},
      {"smiles": "CCCCC/C=c1\\[nH]c(=O)/c(=C/C(C)C)[nH]c1=O", "lowest concentration causing severe inhibition of nauplii movement": ">100"},
      {"smiles": "CC/C=c1\\[nH]c(=O)/c(=C/CC)[nH]c1=O", "lowest concentration causing severe inhibition of nauplii movement": ">100"},
      {"smiles": "O=c1[nH]/c(=C\\c2c[nH]c3ccccc23)c(=O)[nH]/c1=C\\c1cccs1", "lowest concentration causing severe inhibition of nauplii movement": ">100"},
      {"smiles": "COc1ccc(/C=c2\\[nH]c(=O)/c(=C/c3ccccc3[N+](=O)[O-])[nH]c2=O)cc1", "lowest concentration causing severe inhibition of nauplii movement": ">100"},
      {"smiles": "CC/C=c1\\[nH]c(=O)/c(=C/C(C)C)[nH]c1=O", "lowest concentration causing severe inhibition of nauplii movement": ">100"},
      {"smiles": "C/C=c1\\[nH]c(=O)/c(=C/C)[nH]c1=O", "lowest concentration causing severe inhibition of nauplii movement": 100},
      {"smiles": "O=c1[nH]/c(=C\\c2ccccc2[N+](=O)[O-])c(=O)[nH]/c1=C\\c1ccc(Cl)cc1", "lowest concentration causing severe inhibition of nauplii movement": ">100"},
      {"smiles": "O=c1[nH]/c(=C\\c2ccc(O)cc2)c(=O)[nH]/c1=C\\c1ccccc1", "lowest concentration causing severe inhibition of nauplii movement": ">100"},
      {"smiles": "CC/C=c1\\[nH]c(=O)/c(=C/CCCCC)[nH]c1=O", "lowest concentration causing severe inhibition of nauplii movement": 100},
      {"smiles": "O=c1[nH]/c(=C\\c2ccc([N+](=O)[O-])cc2)c(=O)[nH]/c1=C\\c1ccc([N+](=O)[O-])cc1", "lowest concentration causing severe inhibition of nauplii movement": ">100"},
      {"smiles": "COc1cc(OC)c(/C=c2\\[nH]c(=O)/c(=C/c3c(OC)cc(OC)cc3OC)[nH]c2=O)c(OC)c1", "lowest concentration causing severe inhibition of nauplii movement": 100},
      {"smiles": "O=c1[nH]/c(=C\\c2ccccc2)c(=O)[nH]/c1=C\\c1ccccc1", "lowest concentration causing severe inhibition of nauplii movement": ">100"},
      {"smiles": "O=c1[nH]/c(=C\\c2ccccn2)c(=O)[nH]/c1=C\\c1ccccn1", "lowest concentration causing severe inhibition of nauplii movement": 100},
      {"smiles": "O=c1[nH]/c(=C\\c2ccccc2[N+](=O)[O-])c(=O)[nH]/c1=C\\c1ccccc1[N+](=O)[O-]", "lowest concentration causing severe inhibition of nauplii movement": ">100"},
      {"smiles": "COc1cc(/C=c2\\[nH]c(=O)/c(=C/c3cccs3)[nH]c2=O)cc(OC)c1OC", "lowest concentration causing severe inhibition of nauplii movement": ">100"},
      {"smiles": "O=c1[nH]/c(=C\\c2c[nH]c3ccccc23)c(=O)[nH]/c1=C\\c1ccccn1", "lowest concentration causing severe inhibition of nauplii movement": ">100"},
      {"smiles": "COc1cc(OC)c(/C=c2\\[nH]c(=O)/c(=C/c3ccccn3)[nH]c2=O)c(OC)c1", "lowest concentration causing severe inhibition of nauplii movement": ">100"},
      {"smiles": "O=c1[nH]/c(=C\\c2ccc(Cl)cc2)c(=O)[nH]/c1=C\\c1ccccc1", "lowest concentration causing severe inhibition of nauplii movement": ">100"},
      {"smiles": "COc1cc(OC)c(/C=c2\\[nH]c(=O)/c(=C/c3ccc(OC)c(OC)c3)[nH]c2=O)c(OC)c1", "lowest concentration causing severe inhibition of nauplii movement": ">100"},
      {"smiles": "CC(C)/C=c1\\[nH]c(=O)c(=CC=Cc2ccccc2)[nH]c1=O", "lowest concentration causing severe inhibition of nauplii movement": ">100"},
      {"smiles": "CCCCC/C=c1\\[nH]c(=O)/c(=C/CCCCC)[nH]c1=O", "lowest concentration causing severe inhibition of nauplii movement": 100},
      {"smiles": "COc1cc(/C=c2\\[nH]c(=O)/c(=C/c3cc(OC)cc(OC)c3)[nH]c2=O)cc(OC)c1", "lowest concentration causing severe inhibition of nauplii movement": ">100"},
      {"smiles": "COc1ccc(/C=c2\\[nH]c(=O)/c(=C/c3c[nH]c4ccccc34)[nH]c2=O)cc1OC", "lowest concentration causing severe inhibition of nauplii movement": ">100"},
      {"smiles": "COc1cc(/C=c2\\[nH]c(=O)/c(=C/c3c[nH]c4ccccc34)[nH]c2=O)cc(OC)c1OC", "lowest concentration causing severe inhibition of nauplii movement": 100},
      {"smiles": "COc1ccc(/C=c2\\[nH]c(=O)/c(=C/c3ccccc3)[nH]c2=O)cc1", "lowest concentration causing severe inhibition of nauplii movement": ">100"}
    ]},
    {"test_system": "Artemia salina", "test": "as §1", "assay_type": "functional", "settings": "read-out: LD50 (the source's name)", "outline": "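Artemia salina eggs held 24 h in artificial seawater; about 20 nauplii per well in 980 µL brine. Compound added at 1-100 µg in 20 µL DMSO, top level 100 µg/mL (solubility limit), each concentration in quadruplicate. Incubated 24 h at 26 °C. Nauplii movement inhibition and survival scored against DMSO controls, with control deaths <10%.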", "units": {"LC50": "µg/mL"}, "values": [
      {"smiles": "COc1ccc(/C=c2\\[nH]c(=O)/c(=C/c3ccccn3)[nH]c2=O)cc1OC", "LC50": 60},
      {"smiles": "COc1cc(/C=c2\\[nH]c(=O)/c(=C/c3ccccn3)[nH]c2=O)cc(OC)c1", "LC50": 36},
      {"smiles": "COc1cc(/C=c2\\[nH]c(=O)/c(=C/c3cccs3)[nH]c2=O)cc(OC)c1", "LC50": 18}
    ]}
  ]
}
